Tests used:
[1] = target: T1, Complement C1r subcomponent (Homo sapiens, UniProt P00736)
T1 sequence (P00736 whole entry): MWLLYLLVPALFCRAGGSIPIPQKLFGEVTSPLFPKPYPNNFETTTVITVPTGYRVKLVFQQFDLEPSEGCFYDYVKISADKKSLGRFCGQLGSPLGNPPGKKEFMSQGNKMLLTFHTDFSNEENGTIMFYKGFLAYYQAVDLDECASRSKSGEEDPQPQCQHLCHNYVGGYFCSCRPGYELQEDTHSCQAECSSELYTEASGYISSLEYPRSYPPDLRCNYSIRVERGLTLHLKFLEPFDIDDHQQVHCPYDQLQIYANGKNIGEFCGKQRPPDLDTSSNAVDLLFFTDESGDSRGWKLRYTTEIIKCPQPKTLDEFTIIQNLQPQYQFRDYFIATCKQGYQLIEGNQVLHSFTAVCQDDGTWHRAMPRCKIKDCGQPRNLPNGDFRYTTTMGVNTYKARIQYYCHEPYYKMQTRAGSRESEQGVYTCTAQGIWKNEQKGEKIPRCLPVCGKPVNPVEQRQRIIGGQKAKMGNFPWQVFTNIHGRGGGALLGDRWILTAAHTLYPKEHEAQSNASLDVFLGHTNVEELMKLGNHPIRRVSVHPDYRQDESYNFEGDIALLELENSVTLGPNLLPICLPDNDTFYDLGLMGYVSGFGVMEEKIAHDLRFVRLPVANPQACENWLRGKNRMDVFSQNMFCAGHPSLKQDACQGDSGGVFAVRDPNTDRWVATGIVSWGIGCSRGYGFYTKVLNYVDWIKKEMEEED

[2] = target: T1, Complement C1r subcomponent; experiment: 50% inhibition of human C1r serine protease after 60 mins using Cbz-Gly-Arg-S-Bzl as substrate
Outline: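 Compound (DMSO) preincubated 60 min at room temperature in 150 mM Tris pH 7.5, then substrate (1.5 mM stock Cbz-Gly-Arg-S-Bzl in DMSO/H2O 3:7), DTNB (0.75 mM stock) and purified human C1r (20 μg/mL stock, 10 mM Tris pH 7.4) added. Read kinetically at 405 nm after 30 s; no-enzyme background wells; triplicates per concentration; IC50 reported.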

Serine protease 1 [3] = target: T2, Serine protease 1 (Bos taurus, UniProt P00760); experiment: The compound was evaluated to inhibit trypsin and is expressed in IC50 (The concentration required to inhibit 50% of the enzyme).
T2 sequence (P00760 whole entry): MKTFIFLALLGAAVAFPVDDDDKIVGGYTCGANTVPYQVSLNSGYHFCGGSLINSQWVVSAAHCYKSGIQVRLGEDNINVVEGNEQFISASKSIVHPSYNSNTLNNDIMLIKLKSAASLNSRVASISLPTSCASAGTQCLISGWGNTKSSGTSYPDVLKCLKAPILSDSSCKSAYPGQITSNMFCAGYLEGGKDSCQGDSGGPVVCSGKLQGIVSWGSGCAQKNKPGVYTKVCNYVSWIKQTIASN
Outline: (§1)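 Bovine pancreatic trypsin (1.25 μg) with casein 0.5 mg/mL, 20 mM dithiothreitol, 50 mM Tris-HCl pH 7.4, at various inhibitor concentrations; 60 min, 25 °C caseinolysis, colorimetric development, absorbance 595 nm. IC50 from percent inhibition versus log [inhibitor]; mean of two to four determinations, ranges within 20%.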

Serine protease 1 [4] = target: T2, Serine protease 1; experiment: Concentration of compound required to inhibit 50% trypsin derived from bovine pancreas
Outline: as §1

[5] = The compound was examined in a functional assay using erythrocyte hemolysis as a functional end point of complement inhibition.; design: species or system Ovis aries; concentration or dose not given beside the values
Outline: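 Compound added to standardized antibody-sensitized sheep erythrocyte suspension (commercial complement kit), incubated 60 min at 25 °C, centrifuged; supernatant absorbance read at 405 nm. Expressed as percent of control at 200 μM.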

| SMILES | IC50 [1] [µM] | IC50 [2] [µM] | further results |
| --- | --- | --- | --- |
| Cc1cccc2nc(Nc3ccccc3I)oc(=O)c12 | > 62.5 |  |  |
| O=c1oc(Nc2ccccc2I)nc2cccc(Cl)c12 |  | > 62.5 |  |
| N=C(N)c1ccc2cc(OC(=O)c3ccc(N=C(N)N)cc3)ccc2c1 [NAFAMOSTAT] |  |  | IC50 (Serine protease 1 [3]): 0.017 µM |
| COc1cc2nc(Nc3ccccc3I)oc(=O)c2cc1OC | 47 | 47 |  |
| O=c1oc(Nc2ccccc2I)nc2cc(F)c(F)cc12 |  | > 62.5 |  |
| O=c1oc(Nc2ccccc2OC(F)(F)F)nc2ccccc12 |  | > 62.5 |  |
| O=c1oc(Nc2ccccc2I)nc2cc(C(F)(F)F)ccc12 |  | 4 | IC50 (Serine protease 1 [4]): > 100 µM; Hemolysis (% of control) [5]: 146% |
| CCN(c1nc2ccccc2c(=O)o1)c1ccccc1I | > 62.5 |  |  |
| O=c1oc(Nc2ccccc2I)nc2cc3ccccc3cc12 | 0.2 | 16.6 |  |
| O=c1oc(Nc2ccccc2Cl)nc2cc(Cl)c(Cl)cc12 |  | > 62.5 |  |
| O=c1oc(Nc2ccccc2I)nc2cc(F)ccc12 | 1.7 | 2.8 | IC50 (Serine protease 1 [4]): > 100 µM |
| CN(c1nc2ccccc2c(=O)o1)c1ccccc1I |  | 16.6 | IC50 (Serine protease 1 [4]): 4.5 µM; Hemolysis (% of control) [5]: 72% |
| O=c1oc(Nc2cc(Cl)ccc2Cl)nc2ccccc12 | 2 | 2 | IC50 (Serine protease 1 [4]): > 100 µM; Hemolysis (% of control) [5]: 131% |
| O=c1oc(Nc2ccccc2I)nc2cc(Cl)c(Cl)cc12 |  | > 62.5 |  |
| O=c1oc(Nc2ccccc2I)nc2cc(C3CCCCC3)ccc12 | > 62.5 |  |  |
| COc1ccc2c(=O)oc(Nc3ccccc3I)nc2c1 | > 62.5 |  |  |
| Cc1cccc2nc(NC(C)C)oc(=O)c12 | > 62.5 |  |  |
| O=c1oc(Nc2ccccc2I)nc2cc(Cl)ccc12 |  | 0.9 |  |
| O=c1oc(Nc2c(Cl)cccc2Cl)nc2ccccc12 | 0.9 | 0.9 |  |
| O=c1oc(Nc2ccccc2Cl)nc2cc(Cl)ccc12 | 0.8 | 0.8 | IC50 (Serine protease 1 [4]): > 100 µM; Hemolysis (% of control) [5]: 138% |
| CN(C)c1ccc2c(=O)oc(Nc3ccccc3I)nc2c1 | > 62.5 |  |  |
| CSc1ccccc1Nc1nc2ccccc2c(=O)o1 | > 62.5 |  |  |

| SMILES | IC50 [1] [µM] | IC50 [2] [µM] | further results |
| --- | --- | --- | --- |
| O=c1oc(Nc2ccccc2Br)nc2ccccc12 |  | 15.2 | IC50 (Serine protease 1 [4]): > 100 µM |
| CNc1nc2ccccc2c(=O)o1 | > 62.5 |  |  |
| O=c1oc(Nc2ccccc2I)nc2cc(Cl)cc(Cl)c12 | > 62.5 |  |  |
| O=c1oc(NCCc2ccccc2I)nc2ccccc12 | > 62.5 |  |  |
| O=c1oc(Nc2ccccc2I)nc2ccc(Cl)cc12 |  | > 62.5 |  |
| CC(C)c1ccc2c(=O)oc(Nc3ccccc3I)nc2c1 | > 62.5 |  |  |
| O=c1oc(Nc2c(Cl)cccc2Cl)nc2cc(C(F)(F)F)ccc12 | 1.5 | 4.2 | IC50 (Serine protease 1 [4]): 87.1 µM; Hemolysis (% of control) [5]: 120% |
| O=c1oc(Nc2ccccc2I)nc2cc([N+](=O)[O-])ccc12 | 0.8 | 7.8 | IC50 (Serine protease 1 [4]): > 100 µM; Hemolysis (% of control) [5]: 126% |
| O=c1oc(Nc2ccccc2I)nc2ccccc12 |  | 14.7 |  |
| Cc1ccc2c(=O)oc(Nc3ccccc3Cl)nc2c1 |  | 0.9 |  |
| O=c1oc(Nc2c(Cl)cccc2Cl)nc2cc(Cl)ccc12 |  | 0.9 |  |
| O=c1oc(-c2ccccc2I)nc2ccccc12 |  |  | IC50 (Serine protease 1 [4]): 15.3 µM; Hemolysis (% of control) [5]: 61% |
| COc1ccc2nc(Nc3ccccc3I)oc(=O)c2c1 |  | > 62.5 |  |
| Nc1nc2ccccc2c(=O)o1 | > 62.5 |  |  |
| O=c1oc(NCc2ccccc2I)nc2ccccc12 | > 62.6 |  |  |
| O=c1oc(Nc2ccccc2Cl)nc2cc([N+](=O)[O-])ccc12 |  | > 62.5 |  |
| Cc1ccc2nc(Nc3ccccc3I)oc(=O)c2c1 | > 62.5 |  |  |
| Cc1ccc2c(=O)oc(Nc3ccccc3I)nc2c1 |  | 1.5 | IC50 (Serine protease 1 [4]): > 100 µM; Hemolysis (% of control) [5]: 114% |
| O=c1oc(Nc2ccccc2Cl)nc2ccccc12 |  | 8 |  |
| Cc1cccc(C)c1Nc1nc2ccccc2c(=O)o1 | > 62.5 |  |  |
| Cc1ccccc1Nc1nc2ccccc2c(=O)o1 |  | 38 |  |
